Assay results published in article PMC6585766 (Clinical Pharmacology in Drug Development, 2018).
“Also recorded” adds a separate entry of the source. Where two headings read alike, the source gives them in different places.

Assays:
[1] = fed vs fasted; ref data on file; cited from earlier work
Safety assessment = assay type: in vivo, human; conditions: single oral 4-mg dose
How it was run: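 Open-label, multicentre study in male subjects (healthy, mild, moderate or severe hepatic impairment) given a single oral 4-mg dose. Adverse events were recorded from consent through a follow-up telephone call 7 ± 1 days after dosing, plus any reported within 28 days. Physical exams, vital signs, 12-lead ECGs and clinical laboratory tests were also done. TEAEs were tabulated by system organ class and preferred term, each subject counted once per event.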

[2] = assay type: in vivo, human; conditions: for AUC / AUC(0-inf) / Cmax / half-life / Tmax: human, plasma, po, 4 mg; for AUC / AUC(0-inf) / Cmax / Tmax / CL/F / AUC0‐t, Ratio (%) of Geometric Mean (Impaired vs Healthy) / AUC, Ratio (%) of Geometric Mean (Impaired vs Healthy) / Cmax, Ratio (%) of Geometric Mean (Impaired vs Healthy) / tmax, Median Difference (Impaired– Healthy): single oral 4-mg dose; for AUC(0-inf): AUC (time 0 extrapolated to infinity); for half-life: t1/2, single oral 4-mg dose; for AUC0‐t, Ratio (%) of Geometric Mean (Impaired vs Healthy) / AUC, Ratio (%) of Geometric Mean (Impaired vs Healthy) / Cmax, Ratio (%) of Geometric Mean (Impaired vs Healthy): ANOVA; for tmax, Median Difference (Impaired– Healthy): nonparametric method
How it was run: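 Male subjects (8 per group: healthy, mild, moderate, severe hepatic impairment) received a single oral 4-mg dose. Water was withheld from 60 min pre-dose to 2 h post-dose, food until at least 4 h post-dose, and CYP1A2/CYP3A modulators from 14 days prior. Plasma was sampled pre-dose to 48 h and assayed by validated LC-MS/MS. Noncompartmental parameters used actual sampling times. ANOVA (group as fixed effect) gave geometric mean ratios with 90% CI versus matched healthy subjects.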

[3] = heavy smokers (approximately 25 cigarettes per day); ref data on file; cited from earlier work
[4] = human, cited from earlier work
[5] = cited from earlier work
[6] = patients with relapsed and refractory multiple myeloma; cited from earlier work
[7] = administered during the period of organogenesis; no reference given; cited from earlier work
[8] = severe hepatic impairment group, 1 subject
[9] = group 1 healthy subjects, n = 8, arithmetic mean (SD)
[10] = group 2 severe hepatic impairment, n = 8, arithmetic mean (SD)
[11] = group 3 moderate hepatic impairment, n = 8, arithmetic mean (SD)
[12] = group 4 mild hepatic impairment, n = 8, arithmetic mean (SD)

In the case of `Nc1cccc2c1C(=O)N(C1CCC(=O)NC1=O)C2=O` (centres unmarked) [Pomalidomide], the “decrease of AUC by food” value [1] is given as 8%, the “total number of TEAEs” value (Safety assessment; all 32 subjects) is given as 8 and the “clinically significant clinical laboratory, vital sign, or ECG results” value (Safety assessment; all subjects) is given as “No subject had a clinical laboratory, vital sign, or ECG result that was considered clinically significant or reported as a TEAE”. For the same compound, the “deaths, SAEs, TEAEs leading to discontinuation” value (Safety assessment; all subjects) was “No deaths, SAEs, or TEAEs leading to discontinuation were reported; also recorded: No deaths or other SAEs were reported and no subjects were discontinued; also recorded: no deaths and no subject discontinued due to a TEAE”, the “severity of TEAEs” value (Safety assessment; all subjects) was “All TEAEs were mild in severity except for 1 subject in the moderate hepatic impairment group with the moderate TEAE of bronchitis” and the TEAEs reported (Safety assessment; healthy subjects) was “No TEAEs”. For the same compound, the safety and tolerability (Safety assessment; healthy subjects and subjects with severe, moderate, or mild hepatic impairment) was “safe and well tolerated”, the “subjects reporting at least 1 TEAE related to pomalidomide” value (shortened to “subjects reporting … to pomalidomide”) (Safety assessment; mild hepatic impairment group, 2 subjects) was 25.0% and the “subjects reporting TEAEs” value (Safety assessment; mild hepatic impairment group, 4 subjects) was 50.0%. For the same compound, the “subjects reporting TEAEs” value (Safety assessment; moderate hepatic impairment group, 1 subject) was 12.5%, the “subjects reporting … to pomalidomide” value (Safety assessment; overall, 3 subjects (diarrhea, nausea, headache, flushing)) was 9.4% and the “subjects reporting TEAEs” value (Safety assessment; overall, 6 of 32 subjects) was 18.8%. For the same compound, the “subjects reporting TEAEs” value (Safety assessment; [8]) was 12.5%, the “subjects reporting … to pomalidomide” value (Safety assessment; [8]) was 12.5% and the AUC ([2]; AUC0‐t, Geometric Mean, healthy, N = 8) was 481 ng·h/mL. It also gave an AUC ([2]; AUC0‐t, Geometric Mean, mild hepatic impairment, N = 8) of 693 ng·h/mL, an AUC ([2]; AUC0‐t, Geometric Mean, moderate hepatic impairment, N = 8) of 725 ng·h/mL and an AUC ([2]; AUC0‐t, Geometric Mean, severe hepatic impairment, N = 8) of 762 ng·h/mL. For the same compound, the AUC ([2]; AUC0‐t, group 1 healthy subjects, n = 8, arithmetic mean (SD)) was 493 ng·h/mL, the AUC ([2]; AUC0‐t, group 2 severe hepatic impairment, n = 8, arithmetic mean (SD)) was 822 ng·h/mL and the AUC ([2]; AUC0‐t, group 3 moderate hepatic impairment, n = 8, arithmetic mean (SD)) was 764 ng·h/mL. The AUC ([2]; AUC0‐t, group 4 mild hepatic impairment, n = 8, arithmetic mean (SD)) was 728 ng·h/mL, the AUC(0-inf) [2, 9] was 498 ng·h/mL and the AUC(0-inf) [2, 10] was 908 ng·h/mL. For the same compound, the AUC(0-inf) [2, 11] was 810 ng·h/mL, the AUC(0-inf) [2, 12] was 787 ng·h/mL and the AUC ([2]; AUC, Geometric Mean, healthy, N = 8) was 486 ng·h/mL. The AUC ([2]; AUC, Geometric Mean, mild hepatic impairment, N = 8) was 734 ng·h/mL, the AUC ([2]; AUC, Geometric Mean, moderate hepatic impairment, N = 8) was 764 ng·h/mL and the AUC ([2]; AUC, Geometric Mean, severe hepatic impairment, N = 8) was 833 ng·h/mL. It also gave a Cmax ([2]; Geometric Mean, healthy, N = 8) of 59.2 ng/mL, a Cmax ([2]; Geometric Mean, mild hepatic impairment, N = 8) of 55.8 ng/mL and a Cmax ([2]; Geometric Mean, moderate hepatic impairment, N = 8) of 56.2 ng/mL. For the same compound, the Cmax ([2]; Geometric Mean, severe hepatic impairment, N = 8) was 44.9 ng/mL, the Cmax [2, 10] was 49.1 ng/mL and the Cmax [2, 12] was 56.2 ng/mL. For the same compound, the half-life [2, 10] was 12.7 h, the half-life [2, 11] was 10.1 h and the half-life [2, 12] was 10.3 h. For the same compound, the Tmax ([2]; Geometric Mean, healthy, N = 8, Table 4) was 1.5 h, the Tmax ([2]; Geometric Mean, mild hepatic impairment, N = 8, Table 4) was 2.25 h and the Tmax ([2]; Geometric Mean, moderate hepatic impairment, N = 8, Table 4) was 2.38 h. It also gave a Tmax ([2]; Geometric Mean, severe hepatic impairment, N = 8, Table 4) of 2.5 h, a Tmax ([2]; group 1 healthy subjects, n = 8, median (min, max)) of 1.5 h and a Tmax ([2]; group 2 severe hepatic impairment, n = 8, median (min, max)) of 2.5 h. For the same compound, the Tmax ([2]; group 3 moderate hepatic impairment, n = 8, median (min, max)) was 2.25 h, the Tmax ([2]; group 4 mild hepatic impairment, n = 8, median (min, max)) was 2 h and the “increase of pomalidomide exposure” value ([2]; mild hepatic impairment vs healthy) was “approximately 50%”. The “increase of pomalidomide exposure” value ([2]; moderate hepatic impairment vs healthy) was “approximately 60%”, the “increase of pomalidomide exposure” value ([2]; severe hepatic impairment vs healthy) was “approximately 70%” and the CL/F [2, 9] was 8.4 (1.9) L/h. For the same compound, the CL/F [2, 10] was 5.4 (3.3) L/h, the CL/F [2, 11] was 5.6 (2.6) L/h and the CL/F [2, 12] was 5.8 (2.2) L/h. For the same compound, the “AUC0‐t, Ratio (%) of Geometric Mean (Impaired vs Healthy)” value (from here on “AUC0‐t, Ratio (%) of Geometric Mean”) ([2]; mild vs healthy) was 143.9%, the “AUC, Ratio (%) of Geometric Mean (Impaired vs Healthy)” value (“AUC, Ratio (%) of Geometric Mean” below) ([2]; mild vs healthy) was 151.2% and the “Cmax, Ratio (%) of Geometric Mean (Impaired vs Healthy)” value (“Cmax, Ratio (%) of Geometric Mean” below) ([2]; mild vs healthy) was 94.2%. For the same compound, the “tmax, Median Difference (Impaired– Healthy)” value (“tmax, Median Difference” for short) ([2]; mild vs healthy) was 1.0 h, the “AUC0‐t, Ratio (%) of Geometric Mean” value ([2]; moderate vs healthy) was 150.6% and the “AUC, Ratio (%) of Geometric Mean” value ([2]; moderate vs healthy) was 157.5%. For the same compound, the “Cmax, Ratio (%) of Geometric Mean” value ([2]; moderate vs healthy) was 94.8%, the “tmax, Median Difference” value ([2]; moderate vs healthy) was 1.0 h and the “AUC0‐t, Ratio (%) of Geometric Mean” value ([2]; severe vs healthy) was 158.4%. The “AUC, Ratio (%) of Geometric Mean” value ([2]; severe vs healthy) was 171.5%, the “Cmax, Ratio (%) of Geometric Mean” value ([2]; severe vs healthy) was 75.8% and the “tmax, Median Difference” value ([2]; severe vs healthy) was 0.75 h. The “AUC lower in heavy smokers than in nonsmokers” value [3] was 30%, the “Cmax higher in heavy smokers than in nonsmokers” value [3] was 14.4% and the “clearance pathway: CYP–mediated hydroxylation with subsequent glucuronidation” value [4] was 43 % of the dose. The “unchanged pomalidomide in urine” value [4] was 2.2 % of the dose, the “total [14C]‐radioactivity recovered in feces” value ([4]; oral) was 15.5% and the “total [14C]‐radioactivity recovered in urine” value ([4]; oral) was 72.8%. For the same compound, the “recovery of total [14C]‐radioactivity” value ([4]; oral, urine plus feces) was “approximately 88 % of the administered dose”, the “unchanged pomalidomide in feces” value ([4]; samples collected during the 96‐hour postdose period) was 7.7 % of the dose and the “clearance pathway: excretion of unchanged drug” value ([4]; share of the dose) was 10%. For the same compound, the “clearance pathway: glutarimide ring hydrolysis” value ([4]; share of the dose) was 25%, the “effect on exposure of pomalidomide” value ([5]; co‐administration of a strong CYP1A2 inhibitor in the presence of a strong CYP3A inhibitor) was “approximately doubled” and the “effect on exposure to pomalidomide” value ([5]; co‐administration of a strong CYP3A inhibitor or inducer or a P‐glycoprotein inhibitor) was “no clinically relevant effect”. The “nonrenal routes as share of pomalidomide total body clearance” value [6] was “approximately 70%” and the teratogenicity [7] was “teratogenic”.
